PubChem BioAssay
The source made the active and inactive calls.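 The calls were made as follows, unless noted: active = fluorescence slope after compound addition differing from the mean of all tested samples at 99.7% confidence, mostly higher but some lower; inactive = the rest.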

Assays:
[1] = inhibitors of TNFa-induced NFkB p65 translocation, primary screen, imaging, HUVEC, MLSMR starter and 10KST1 sets (AID 438;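 active = inhibition above 20% together with a positive visual image hit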;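 also: compound added about 3h40 before a 20 min TNFalpha stimulation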;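 as to inhibition: signal is the nuclear over cytoplasmic p65 intensity ratio per well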); details: HUVEC TNFa-induced p65 nuclear translocation; cell count: measured here: nuclei count (cytotoxicity indicator), at 2.08 µM; inhibition: at 2 µM, stronger effect = higher value, 0% TNFa-plus-vehicle, 100% no-TNFa wells
[2] = reduction of polyQ htt aggregates in cells – imaging, exon1htt(103Q)mCFP cells, high-content imaging, primary screen (AID 483;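 active = visual image review flags a hit and inhibition of aggregation exceeds 20%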;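 also: compound exposure lasted 3 days before fixation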;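 as to nuclei count: percent of the per-plate median nuclei count of sample wells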); details: exon1htt(103Q)mCFP cell line, aggregate imaging, at 2 µM; inhibition of aggregation: stronger effect = higher value; nuclei count: measured here: cell count, toxicity
[3] = endothelial E-selectin expression blockers – imaging, HUVEC, immunofluorescence, MLSMR starter and 10KST1 sets, primary screen (AID 487;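 active = visually confirmed hit in the image check and inhibition above 20%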;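 as to inhibition: signal is fraction of cell area covered by stained E-selectin grains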;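 as to nuclei count: 100% = median nuclei count of all wells on the same plate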); details: HUVEC TNFalpha-induced E-selectin immunofluorescence imaging, at 2 µM; inhibition: stronger effect = higher value; nuclei count: measured here: cell number, toxicity
[4] = target: Voltage-gated potassium channel subunit beta-2 (Rattus norvegicus) (UniProt P62483); assay: inhibitors of rat Kvbeta2 reductase activity – biochemical, NADPH fluorescence, primary screen (AID 622;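 active = fluorescence slope higher than the sample average by over 3 SD, cut at about -0.22 in these data, passing the limit was not always enough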;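 also: slope of raw intensity against log time taken from 70 to 1610 s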); details: recombinant KvBeta, 4-cyanobenzaldehyde reduction, at 10 µM, stronger effect = higher value
Chain of Voltage-gated potassium channel subunit beta-2 (Rattus norvegicus) (P62483 whole entry, looked up): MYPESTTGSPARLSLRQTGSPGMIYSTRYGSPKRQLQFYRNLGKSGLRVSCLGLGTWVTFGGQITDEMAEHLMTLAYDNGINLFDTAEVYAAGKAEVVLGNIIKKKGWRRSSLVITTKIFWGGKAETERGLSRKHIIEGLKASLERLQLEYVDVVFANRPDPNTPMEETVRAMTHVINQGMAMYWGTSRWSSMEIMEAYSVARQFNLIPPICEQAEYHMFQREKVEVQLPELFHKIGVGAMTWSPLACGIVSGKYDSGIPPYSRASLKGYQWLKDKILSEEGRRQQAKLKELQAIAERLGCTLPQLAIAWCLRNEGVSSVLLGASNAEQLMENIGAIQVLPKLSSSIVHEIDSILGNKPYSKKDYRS

[5] = target: Voltage-gated potassium channel subunit beta-2 (Rattus norvegicus) (UniProt P62483); assay: enhancers of rat Kvbeta2 NADPH turnover – biochemical, NADPH fluorescence, primary screen (AID 623;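 active = NADPH fluorescence slope more negative than the mean of all samples by about 3 SD, 99.7% confidence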;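 also: fluorescence intensity change per second fitted from 20 to 320 s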); details: Recombinant KvBeta, NADPH fluorescence decrease slope, 10 min; at 10 µM; stronger effect = lower value
[6] = target: Muscarinic acetylcholine receptor M4 (Homo sapiens) (UniProt P08173); assay: M4-linked GIRK flux change, two-sided – cell-based, HEK293 M4/GIRK, thallium flux, BTC-AM, M4 allosteric agonist project, primary screen (AID 625); details: at 10 µM, actives lie on both sides;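 also: thallium influx through GIRK channels coupled to M4 in HEK293 cells with BTC-AM dye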
Chain of Muscarinic acetylcholine receptor M4 (Homo sapiens) (P08173 whole entry, looked up): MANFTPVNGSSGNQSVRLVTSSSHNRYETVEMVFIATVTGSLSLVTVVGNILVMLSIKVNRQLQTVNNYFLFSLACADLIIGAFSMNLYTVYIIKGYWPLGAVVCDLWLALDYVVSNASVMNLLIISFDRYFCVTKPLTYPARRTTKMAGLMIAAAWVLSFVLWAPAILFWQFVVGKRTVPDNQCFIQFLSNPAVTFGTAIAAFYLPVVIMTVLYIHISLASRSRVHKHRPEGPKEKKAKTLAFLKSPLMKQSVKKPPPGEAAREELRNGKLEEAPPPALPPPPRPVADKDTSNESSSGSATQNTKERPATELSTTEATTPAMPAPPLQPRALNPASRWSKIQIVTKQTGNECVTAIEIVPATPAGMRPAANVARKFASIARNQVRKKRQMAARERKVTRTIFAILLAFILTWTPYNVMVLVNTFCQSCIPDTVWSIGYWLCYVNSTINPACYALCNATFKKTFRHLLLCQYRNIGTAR
How it was run: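 Material – HEK293 cells with M4 receptor and GIRK channels · Buffer or medium – pH 7.3 thallium assay buffer · Doses – one dose, 10 µM final · Timing – cells overnight at 37 °C, BTC-AM loading 1 h, reads 2 min total · Measured by – kinetic fluorescence with BTC-AM dye · Controls – carbachol and DMSO controls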

[7] = blockers of RIG-like receptor reporter activation – cell-based, Sendai virus stimulus, luciferase, 10K MLSCN set, TLR/RLR signaling modifier project, primary screen (AID 602276;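 active = inhibition at or above 50% at 10 µM; inactive = inhibition below 50%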;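 also: firefly luciferase from ISG56 promoter only with Renilla not read in this screen; 0% = Sendai virus plus DMSO and 100% = medium plus DMSO without virus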); details: HEK293 RL24 IRF3 luciferase reporter, at 10 µM, stronger effect = higher value
[8] = TLR3 IRF3 reporter activation blockers – cell-based, poly I:C stimulus, luciferase, 10K MLSCN set, primary screen (AID 602277;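 active = inhibition of the reporter signal at or above 50%; inactive = inhibition below 50%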); details: HEK293-TLR3 RL24 IRF3 luciferase reporter, at 10 µM, stronger effect = higher value

SMILES | cell count [1] | inhibition [1] | inhibition of aggregation [2] | nuclei count [2] [%] | inhibition [3] | nuclei count [3] [%] | fluorescence slope [4] | NADPH fluorescence slope [5] | fluorescence slope [6] | inhibition [7] | inhibition [8]
Cc1ccc(-c2ccc(/C=N/n3cnnc3)o2)cc1Cl | 432 | -1.5% (inactive) | 2.7% (inactive) | 85.3 | 10.4% (inactive) | 110 | -0.555 (inactive) | -1.9e-05 (inactive) | 0.00662 (inactive) | 3.11% (inactive) | -7.7% (inactive)
Cc1cc(C)n(CCCNC(=O)c2ccc(S(=O)(=O)NCc3ccco3)cc2)n1 | 682 | -4.4% (inactive) | -3.9% (inactive) | 108 | -9.9% (inactive) | 136 | -0.562 (inactive) | -8.3e-05 (inactive) | 0.00603 (inactive) | 18.9% (inactive) | 23% (inactive)
COc1ccc(C(C)(C)C)cc1NC(=O)Nc1ccc2c(c1)OCO2 | 433 | 2.7% (inactive) | 7.4% (inactive) | 102 | -13.1% (inactive) | 96.8 | -0.577 (inactive) | -8.3e-06 (inactive) | 0.0063 (inactive) | -6.55% (inactive) | -2.75% (inactive)
Cc1ccc(SCCC(=O)N(C)C)cc1 | 637 | -8.6% (inactive) | 10.5% (inactive) | 89.8 | -143% (inactive) | 103 | -0.459 (inactive) | -2.6e-05 (inactive) | 0.00561 (inactive) | -10.8% (inactive) | -52.8% (inactive)
CC(C)(C)OC(=O)N1CCC(C(=O)N[C@H](Cc2ccccc2)C(=O)O)CC1 | 523 | -7.8% (inactive) | 19.6% (inactive) | 85.5 | -11.8% (inactive) | 89.3 | -0.323 (inactive) | -5.3e-05 (inactive) | 0.00514 (inactive) | 15.3% (inactive) | 18.1% (inactive)
CCOC(=O)c1ccc(NC(=O)N2CCN(CCc3ccccc3)CC2)cc1 | 361 | 2.5% (inactive) | 18.6% (inactive) | 84.1 | 20.3% (inactive) | 75.8 | -0.475 (inactive) | -4.1e-05 (inactive) | 0.00422 (inactive) | 6.1% (inactive) | -14.9% (inactive)
CN(C)c1cccc(N=C2C=C(N3CCOCC3)CC(C)(C)C2)c1 | 473 | 2.4% (inactive) | 8.4% (inactive) | 86.3 | -54.6% (inactive) | 116 | -0.55 (inactive) | -1.9e-05 (inactive) | 0.00498 (inactive) | -0.858% (inactive) | 16.5% (inactive)
Nc1nc(CN2CCN(Cc3ccc4c(c3)OCO4)CC2)nc(Nc2ccccc2)n1 | 652 | 6.8% (inactive) | -1.8% (inactive) | 116 | -9.3% (inactive) | 115 | -0.578 (inactive) | -4.8e-05 (inactive) | 0.00565 (inactive) | 10.9% (inactive) | 22.6% (inactive)
O=c1c[n+]([O-])c2ccccc2n1OCc1ccccn1 | 649 | -0.8% (inactive) | -17.9% (inactive) | 103 | -73% (inactive) | 106 | -0.464 (inactive) | 2.5e-05 (inactive) | 0.00798 (inactive) | -4.06% (inactive) | -7.39% (inactive)
Nn1c(CSc2nc3ccccc3o2)nnc1CSc1nc2ccccc2o1 | 449 | -13.4% (inactive) | 24.5% (inactive) | 85.3 | 29.7% (inactive) | 86 | -0.408 (inactive) | 5.7e-05 (inactive) | 0.00537 (inactive) | 9.57% (inactive) | 17% (inactive)
Fc1c(F)c(F)c(CSc2nc3ccccc3[nH]2)c(F)c1F | 423 | 0% (inactive) | 28.9% (inactive) | 82.8 | -40.6% (inactive) | 86.2 | -0.562 (inactive) | -3.7e-05 (inactive) | 0.0075 (inactive) | -6.35% (inactive) | -46.6% (inactive)
COc1ccc(N(CC(=O)N2c3ccccc3CC2C)S(=O)(=O)c2c(C)noc2C)cc1 (centres undefined) | 539 | -5.8% (inactive) | -18.3% (inactive) | 118 | -62.5% (inactive) | 116 | -0.395 (inactive) | 9.4e-05 (inactive) | 0.00594 (inactive) | 14.5% (inactive) | 30.9% (inactive)
Cc1cc(C)cc(NS(=O)(=O)c2ccc3[nH]cc(C(=O)NCc4ccco4)c(=O)c3c2)c1 | 416 | 1.5% (inactive) | 3.8% (inactive) | 99.9 | -19.7% (inactive) | 97.7 | -0.57 (inactive) | -4.7e-05 (inactive) | 0.00555 (inactive) | 39.5% (inactive) | 49.1% (inactive)
COc1ccc(S(=O)(=O)NCc2ccco2)cc1-c1nnc2c3ccccc3c(C)nn12 | 723 | -2.2% (inactive) | -27% (inactive) | 101 | -77.8% (inactive) | 106 | -0.444 (inactive) | -2.6e-05 (inactive) | 0.00549 (inactive) | 12.3% (inactive) | 11.8% (inactive)
